Sampled rows, rich in hits. Any-hit rate of the full collection: about 1.8%.
MBD2 DNA inh – MBD2-methylated oligo binding inhibition; Q9UBB5; TR-FRET, MBD2 binding to methylated oligonucleotide; inhibition, % at 4.4 µM; hit rate 0.31% among 370,000; in the data active = inhibition above about 13%
NSD2 inh – inhibitors of human histone methyltransferase NSD2; AID 743445; hit rate 0.54% among 310,000; inhibition, % at 12.5 µM; NSD2 peptide methylation, AlphaScreen, 120 min; O96028; in the data active = inhibition above about 50%
LEDGF integ inh – blocks HIV-1 LEDGF/p75-dependent DNA integration | TR-FRET IN-LEDGF/p75 DNA integration, Eu/Cy5 | inhibition, % at 3.7 µM | hit rate 0.64% among 370,000;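 active = inhibition above the screen-wide mean plus 3 SD, cut at about 13% in these data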;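 also: signal is the Cy5 over europium emission ratio at 671 and 618 nm; 0% = plate median of compound wells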
TDP2 inh – blocks human TDP2 phosphodiesterase activity; O95551; recombinant TDP2, T5PNP hydrolysis, p-nitrophenol absorbance 415 nm; inhibition, % at 12.8 µM; hit rate 0.34% among 370,000; AID 720702;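 active = inhibition above the mean of all tested compounds plus 3 SD, set per campaign, cut at about 25% in these data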;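 also: 0% = DMSO with enzyme and 100% = buffer with substrate but no TDP2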
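Read-out basis: percent inhibition. System: recombinant human TDP2. Buffer or medium: Mg2+-containing Tris-HCl buffer, pH 7.5. Repeats: single replicate. Timing: reaction 2 h, 37 °C. Benchmarks: high control without enzyme, low control DMSO plus TDP2. Probe or stimulus: 5 mM T5PNP. Doses: 12.8 µM only. Measured by: epi absorbance of p-nitrophenol freed from T5PNP by hydrolysis.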
CASP6 VEID inh – inhibitors of human caspase-6; inhibition, % at 12.5 µM; AID 686996; hit rate 0.53% among 350,000; purified caspase-6, Z-VEID-R110 cleavage fluorescence;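 active = mean inhibition across replicates at least about 35%, with every replicate also reaching that limit, limit read from the data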;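 also: 0% = median of neutral control wells and 100% = no fluorescence left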
UHRF1 binding – blocks human UHRF1 binding to methylated DNA; Q96T88; UHRF1 binding to methylated oligo, TR-FRET; hit rate 0.75% among 370,000; inhibition, % at 4.4 µM; AID 687016; in the data active = inhibition above about 21%;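 also: UHRF1 SRA domain binding a hemimethylated CpG hairpin DNA probe; 0% = median of test compound wells and 100% = reference inhibitor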
Target sequence (Q96T88 whole entry, looked up, the tested form may be a part): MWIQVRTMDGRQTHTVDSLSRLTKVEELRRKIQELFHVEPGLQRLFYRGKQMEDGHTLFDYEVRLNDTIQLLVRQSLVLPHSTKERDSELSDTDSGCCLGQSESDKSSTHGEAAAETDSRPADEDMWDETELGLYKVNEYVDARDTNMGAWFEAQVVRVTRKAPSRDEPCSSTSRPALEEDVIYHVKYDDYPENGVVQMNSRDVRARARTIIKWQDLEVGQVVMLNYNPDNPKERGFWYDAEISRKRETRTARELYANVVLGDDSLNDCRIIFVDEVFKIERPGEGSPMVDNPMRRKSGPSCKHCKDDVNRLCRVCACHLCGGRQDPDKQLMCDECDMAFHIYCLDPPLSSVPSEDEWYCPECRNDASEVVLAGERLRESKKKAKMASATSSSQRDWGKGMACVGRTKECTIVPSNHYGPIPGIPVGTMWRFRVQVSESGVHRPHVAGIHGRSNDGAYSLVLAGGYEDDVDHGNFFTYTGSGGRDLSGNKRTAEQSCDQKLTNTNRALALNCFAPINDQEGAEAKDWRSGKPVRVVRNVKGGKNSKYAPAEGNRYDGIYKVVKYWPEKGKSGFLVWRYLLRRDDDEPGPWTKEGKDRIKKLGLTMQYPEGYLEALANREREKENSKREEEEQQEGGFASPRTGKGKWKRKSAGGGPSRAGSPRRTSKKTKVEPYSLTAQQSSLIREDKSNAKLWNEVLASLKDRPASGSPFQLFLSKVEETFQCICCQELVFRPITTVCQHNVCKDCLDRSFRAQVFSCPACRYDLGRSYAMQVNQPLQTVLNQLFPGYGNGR
TDP2 confirm – confirmation of human TDP2 inhibitors; shares compounds with TDP2 inh; recombinant human TDP2, absorbance read-out; inhibition, % at 12.8 µM; hit rate 22% among 1,100; AID 743263; in the data active = inhibition above about 25%;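 also: 0% = vehicle with enzyme and 100% = no enzyme buffer only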
An asterisk follows results filed as active; . = no result shown.

SMILES | MBD2 DNA inh | NSD2 inh | LEDGF integ inh | TDP2 inh | CASP6 VEID inh | UHRF1 binding | TDP2 confirm
CNC(=O)c1ccccc1Sc1ccccc1CO | 2.3 | -2.4 | 2.1 | 7.4 | -1.8 | -1.8 | .
CCCOc1ccc(N2CC(C(=O)Nc3ncccc3C)CC2=O)cc1 (stereo not drawn) | 5.1 | -5.5 | 0.4 | -5.3 | . | 2.2 | .
CC1(C)CC(=O)C2=C(C1)OC(N)=C(C#N)C2c1ccccc1 (stereo not drawn) | 0.8 | -1.7 | -0.6 | 68.1* | 1.9 | -0.4 | 2.9
COC(=O)c1c(C(=O)OC)c(C)n(Cc2ccco2)c1C | 5.4 | -5.9 | 0.1 | 9.9 | . | 12.6 | .
CCCC#Cc1ccc2c(c1)O[C@H](CN(C)C(=O)Nc1ccccc1F)[C@@H](C)CN([C@H](C)CO)S2(=O)=O | . | . | . | . | 0.2 | . | .
OCCNc1ncnc2c1sc1nc(N3CCOCC3)c3c(c12)CCC3 | 2.4 | -1.7 | 0.4 | 27.2* | 0.8 | 0.7 | -4.2
O=C(Nc1ccc(S(=O)(=O)Nc2ncccn2)cc1)c1ccccc1Br | 1.8 | 1.8 | 0.9 | 26.2* | -0.6 | 1.8 | -7.7
CCCCn1c(NC(C)=O)c(C#N)c2nc3ccccc3nc21 | -6.4 | -1.9 | -0.4 | 0.5 | . | -7.1 | .
COc1ccc(C(=O)NCC(O)CN2CCOCC2)cc1[N+](=O)[O-] (stereo not drawn) | -3.6 | -0.3 | 0.2 | 25.2* | -0.4 | 1.7 | -1.6
O=C(C[C@@H]1CC[C@@H](NS(=O)(=O)c2ccc(F)cc2)[C@H](CO)O1)NC1CCC1 | . | . | . | . | -1.9 | . | .
c1ccc(OCCN2CCOCC2)cc1 | -0.2 | 5.0 | -2.1 | 31.3* | -3.8 | 3.9 | 7.2
CCN(CC)CCN1C(=O)C(=O)/C(=C(/O)c2ccc(C)cc2)C1c1cccnc1 (stereo not drawn) | -5.4 | -0.1 | 4.0 | 31.9* | -5.0 | 6.5 | 6.4
CC1CCN(C2CCN(C(=O)c3ccccc3F)CC2)CC1 | -3.9 | 0.9 | 0.4 | 28.2* | 3.1 | 1.3 | 7.5
C[C@H](CO)N1C[C@H](C)[C@H](CN(C)S(=O)(=O)c2ccccc2)Oc2ncc(-c3cccc(F)c3)cc2C1=O | . | . | . | . | -0.6 | . | .
CCC(=O)NC1=C(Nc2ccc(N)cc2)C(=O)c2ccccc2C1=O | -10.6 | 12.5 | 4.5 | -5.3 | . | -0.9 | .
S=C(Nc1ccc2nc(-c3ccccn3)c(-c3ccccn3)nc2c1)N1CCOCC1 | -0.7 | 3.6 | 25.8* | 30.6* | 12.5 | 9.9 | -0.4
CC(C)NC(=O)N(C)C[C@H]1Oc2ccc(NC(=O)c3ccncc3)cc2CC(=O)N([C@@H](C)CO)C[C@@H]1C | . | . | . | . | 1.6 | . | .
O=C(Cc1ccccc1[N+](=O)[O-])NCC1(c2cccc3c2OCO3)OCCO1 | -0.2 | -0.3 | 3.2 | 27.1* | 1.1 | -0.8 | 4.8
CCCNC(=O)N1C[C@H]2[C@@H](c3ccccc31)[C@@H](CO)N2C(=O)c1ccncc1 | . | . | . | . | 0.5 | . | .
O=C(NC1CCCC1)C1CCN(C(=O)c2cc(Cl)ccc2Cl)CC1 | 2.5 | -2.5 | 0.8 | 26.1* | -0.6 | -3.6 | 6.3
Cc1noc(C)c1NC(=O)Nc1ccc2c(c1)C(=O)N([C@@H](C)CO)C[C@H](C)[C@H](CN(C)C(=O)Nc1ccc3c(c1)OCO3)O2 | . | . | . | . | -1.5 | . | .
C[C@@H]1CCCCO[C@H](CN(C)C(=O)CCC(F)(F)F)[C@H](C)CN([C@H](C)CO)C(=O)c2cc(NS(=O)(=O)c3ccc(F)cc3)ccc2O1 | . | . | . | . | 2.5 | . | .
O=C(Nc1ccc2c(c1)OCCO2)c1cccs1 | -3.6 | -5.2 | -0.1 | -6.2 | -1.4 | -2.4 | .
O=C(CN1C(=O)CCS(=O)(=O)c2ccccc21)NCCc1ccccc1 | 3.4 | -4.1 | -2.7 | 26.4* | -1.6 | -4.1 | 10.0
Cc1cc(C)c(C#N)c(N2CCN(c3ccc(F)cc3)CC2)n1 | 6.8 | -0.1 | 0.7 | 35.7* | 4.3 | 5.2 | 2.7
SMILES | MBD2 DNA inh | NSD2 inh | LEDGF integ inh | TDP2 inh | CASP6 VEID inh | UHRF1 binding | TDP2 confirm
COc1ccc(NC(=O)C2CCN(C(=O)[C@@H]3Cc4ccccc4CN3)CC2)cc1 | -4.6 | -5.8 | -1.1 | 27.9* | 0.7 | 0.7 | 2.0
Cc1ccc(C)c(S(=O)(=O)NCc2ccc(C(=O)N3CCOCC3)cc2)c1 | -3.0 | -9.7 | 5.4 | 24.5* | 0.1 | 0.8 | -4.6
CCCCNC(=O)c1nc(C2CCN(S(=O)(=O)c3ccccc3)CC2)oc1-c1cccc(C(F)(F)F)c1 | -2.6 | . | 2.6 | 8.3 | -1.4 | 11.7 | .
CC1CCN(CCOc2cc(Cl)ccc2Cl)CC1 | 2.1 | 8.0 | -0.5 | 24.6* | -9.0 | -3.2 | 1.4
COC(=O)C1N2C(=O)[C@@H](NC(=O)COc3ccccc3)[C@H]2SC1(C)C (stereo partly drawn) | 4.3 | . | 0.0 | 10.8 | 1.6 | -1.5 | .
COc1ccc(CN2CCCC(C(=O)N3CCCC3)C2)c(OC)c1 (stereo not drawn) | -1.4 | -0.2 | 2.3 | 30.5* | -3.3 | -1.5 | 6.0
O=C(C1CC1)N1CC(=O)N2[C@H](CO)[C@@H](c3ccc(C#Cc4cccc(F)c4)cc3)[C@H]2C1 | . | . | . | . | -0.8 | . | .
C/C(CC(=O)Nc1ccccn1)=N\NC(=O)C(=O)Nc1cccc(C)c1 | -6.1 | 2.1 | -2.7 | 2.2 | . | -8.0 | .
Cc1ccc(CN2CCN(c3ccccc3)CC2)o1 | -5.6 | 5.2 | 0.2 | 25.5* | 3.1 | -0.8 | -1.6
O=C(O)CN1C(=O)CSC1=S | 2.7 | -0.3 | -2.3 | 26.9* | 7.8 | 0.1 | 4.7
Cc1nn2c(=O)cc(CSc3ccccc3NC(=O)c3ccccc3)nc2s1 | 1.1 | -2.1 | -0.9 | 26.2* | 1.0 | -2.5 | -5.2
O=C(C[C@H]1CC[C@H](NC(=O)Nc2cc(F)ccc2F)[C@H](CO)O1)NCc1ccncn1 | . | . | . | . | 0.0 | . | .
COc1ccc(S(=O)(=O)N(C)C[C@@H]2OCCCC[C@H](C)Oc3ccc(NC(=O)Nc4ccc(C(F)(F)F)cc4)cc3C(=O)N([C@@H](C)CO)C[C@H]2C)cc1 | . | . | . | . | 2.7 | . | .
O=C(O)[C@@H]1CCCN1C(=O)CCc1c[nH]c2ccccc12 | 0.3 | -0.2 | -1.6 | 25.2* | 2.4 | 0.8 | -15.2
Nc1nc2c(s1)CCc1ccccc1-2 | -1.3 | 5.7 | -2.6 | 30.2* | 8.7 | -0.2 | -2.4
O=C(C[C@@H]1CC[C@H]2NC[C@H](O)COC[C@@H]2O1)NCc1ccc(Oc2ccccc2)cc1 | . | . | . | . | -0.9 | . | .
COc1ccc(N(C(=O)Cn2nnc(-c3ccccc3F)n2)C(C(=O)NCC2CCCO2)c2ccc(Cl)cc2)cc1 (stereo not drawn) | -2.3 | -0.8 | 0.8 | 26.3* | 5.0 | -2.5 | 2.4
Cc1cc(=O)n(-c2ccccc2Cl)[nH]1 | -6.1 | 6.0 | 1.5 | 59.0* | 1.1 | 2.3 | 9.9
CC(Sc1nnc(N)s1)C(=O)c1c(N)n(C)c(=O)n(C)c1=O (stereo not drawn) | -2.9 | -1.4 | 2.3 | -3.0 | 4.8 | 2.8 | .
CCOC(=O)CNS(=O)(=O)c1ccc(S(=O)(=O)N2CCCC2)cc1 | 1.9 | -0.6 | -1.2 | 5.3 | -1.2 | 4.3 | .
COc1cc(/C=C2\CC/C(=C\c3cc(OC)c(OC)c(OC)c3)C2=O)cc(OC)c1OC | 3.8 | 2.0 | -0.6 | 0.8 | -0.1 | 8.0 | .

Compound activity from PubChem BioAssay.
